Assay results: ChEMBL document CHEMBL1144880, “Identification of phenylisoxazolines as novel and viable antibacterial agents active against Gram-positive pathogens” (J Med Chem, 2003)
In brackets after ≈: the same amount, converted by molar mass.

How the values were obtained:
[1] = tested on: Enterococcus faecalis; assay: In vitro minimum inhibitory concentration (MIC) against Enterococcus faecalis UC9217; type: functional
Outline: (§1)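 MIC determined by standard broth microdilution, defined as the lowest drug concentration (µg/mL) inhibiting visible growth.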

[2] = tested on: Staphylococcus epidermidis; assay: In vitro minimum inhibitory concentration (MIC) against Staphylococcus epidermidis UC12084; type: functional; outline: as §1
[3] = tested on: Moraxella catarrhalis; assay: In vitro minimum inhibitory concentration (MIC) against Moraxella catarrhalis UC30610; type: functional; outline: as §1
[4] = tested on: Staphylococcus aureus; assay: In vitro minimum inhibitory concentration (MIC) against Staphylococcus aureus UC12673; type: functional; outline: as §1
[5] = tested on: Streptococcus pneumoniae; assay: In vitro minimum inhibitory concentration (MIC) against Streptococcus pneumoniae UC9912; type: functional; outline: as §1
[6] = tested on: Staphylococcus aureus; assay: In vitro minimum inhibitory concentration (MIC) against Staphylococcus aureus UC9213; type: functional; outline: as §1
[7] = tested on: Haemophilus influenzae; assay: In vitro minimum inhibitory concentration (MIC) against Haemophilus influenzae UC30063; type: functional; outline: as §1
[8] = tested on: Escherichia coli; assay: In vitro minimum inhibitory concentration (MIC) against Escherichia coli UC6674; type: functional; outline: as §1
[9] = Tmax value in Male Sprague-Dawley Rat at dose 25 (mg/kg po) [tmax (h)]; type: ADME, organism-based; conditions: in vivo
Outline: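 Male Sprague-Dawley rats dosed intravenously or orally. Intact compound measured in plasma by HPLC-UV after protein-precipitation sample preparation. Half-life reported as harmonic mean apparent terminal disposition half-life. Bioavailability is absolute oral bioavailability. Some comparator values are archival data.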

[10] = organism: Rattus norvegicus; assay: Compound was evaluated for metabolic stability via In vitro Rat 5E6 cell at 50 uM concentration; type: functional
[11] = tested on: Mus musculus; assay: In Vivo effective dose required for antibacterial activity in a systemic mouse infection model (SMIM) upon peroral administration against Staphylococcus aureus UC9213; type: functional; conditions: po
Outline: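 Compound was given orally at 1 and 5 h after infection. Deaths were monitored for at least 6 days, and ED50 (dose curing 50% of mice) was calculated by probit analysis.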

SMILES	MIC [1]	MIC [2]	MIC [3]	MIC [4]	MIC [5]	MIC [6]	MIC [7]	MIC [8]	Tmax [9]	Remaining at 40 min [10]	ED50 [11]
COC(=O)N1CC=C(c2ccc(C3=NOC(CNC(C)=O)C3)cc2)CC1 (stereo unspecified)	16 µg/mL (≈ 44.8 µM)	8 µg/mL (≈ 22.4 µM)	> 16 µg/mL	16 µg/mL (≈ 44.8 µM)	4 µg/mL (≈ 11.2 µM)	16 µg/mL (≈ 44.8 µM)	> 16 µg/mL	> 16 µg/mL			
CC(=O)NC[C@H]1CC(c2ccc(F)c(F)c2)=NO1	> 16 µg/mL	> 16 µg/mL	> 16 µg/mL	> 16 µg/mL	> 16 µg/mL	> 16 µg/mL	> 16 µg/mL	> 16 µg/mL			
CC(=O)NC[C@@H]1CC(c2cc(F)c(N3CCOCC3)c(F)c2)=NO1	> 16 µg/mL	> 16 µg/mL	> 16 µg/mL	> 16 µg/mL	> 16 µg/mL	> 16 µg/mL	> 16 µg/mL	> 16 µg/mL			
CC(=O)NC[C@H]1CC(c2cc(F)c(-n3ccnc3)c(F)c2)=NO1	8 µg/mL (≈ 25 µM)	2 µg/mL (≈ 6.24 µM)	> 16 µg/mL	4 µg/mL (≈ 12.5 µM)	2 µg/mL (≈ 6.24 µM)	8 µg/mL (≈ 25 µM)	> 16 µg/mL	> 16 µg/mL			
CC(=O)NC[C@H]1CN(c2ccc(N3CCOCC3)c(F)c2)C(=O)O1 [LINEZOLID]		1 µg/mL (≈ 2.96 µM)	8 µg/mL (≈ 23.7 µM)				16 µg/mL (≈ 47.4 µM)	> 32 µg/mL	18.6 min	97%	
CC(=O)NCC1CC(c2ccc(C3=CCN(C(C)=O)CC3)cc2)=NO1 (stereo unspecified)	8 µg/mL (≈ 23.4 µM)	4 µg/mL (≈ 11.7 µM)	> 16 µg/mL	8 µg/mL (≈ 23.4 µM)	2 µg/mL (≈ 5.86 µM)	8 µg/mL (≈ 23.4 µM)	> 16 µg/mL	> 16 µg/mL			
C/C(S)=N/C[C@H]1CC(c2cc(F)c(N3CCOCC3)c(F)c2)=NO1	1 µg/mL (≈ 2.81 µM)	0.25 µg/mL (≈ 0.703 µM)	2 µg/mL (≈ 5.63 µM)	1 µg/mL (≈ 2.81 µM)	0.25 µg/mL (≈ 0.703 µM)	1 µg/mL (≈ 2.81 µM)	16 µg/mL (≈ 45 µM)	> 16 µg/mL			> 20 mg/kg
CC(=O)NC[C@H]1CC(c2ccc(-c3ccncc3)cc2)=NO1	2 µg/mL (≈ 6.77 µM)	0.5 µg/mL (≈ 1.69 µM)	8 µg/mL (≈ 27.1 µM)	2 µg/mL (≈ 6.77 µM)	0.25 µg/mL (≈ 0.846 µM)	1 µg/mL (≈ 3.39 µM)	16 µg/mL (≈ 54.2 µM)	> 16 µg/mL			
CC(=O)NCC1CC(c2ccc(C3=CCN(C(=O)CO)CC3)cc2)=NO1 (racemic)	8 µg/mL (≈ 22.4 µM)	4 µg/mL (≈ 11.2 µM)	> 16 µg/mL	4 µg/mL (≈ 11.2 µM)	2 µg/mL (≈ 5.6 µM)	4 µg/mL (≈ 11.2 µM)	> 16 µg/mL	> 16 µg/mL			
CC(=O)NC[C@@H]1CC(c2ccc(C3=CCN(C(=O)CO)CC3)cc2)=NO1	> 16 µg/mL	> 16 µg/mL	> 16 µg/mL	> 16 µg/mL	> 16 µg/mL	> 16 µg/mL	> 16 µg/mL	> 16 µg/mL			
CC(=O)NC[C@H]1CC(c2ccc(-n3cccc3)c(F)c2)=NO1	4 µg/mL (≈ 13.3 µM)	0.5 µg/mL (≈ 1.66 µM)	16 µg/mL (≈ 53.1 µM)	2 µg/mL (≈ 6.64 µM)	0.5 µg/mL (≈ 1.66 µM)	2 µg/mL (≈ 6.64 µM)	> 16 µg/mL	> 16 µg/mL			
CC(=O)NC[C@H]1CC(c2ccc(-n3cc(C#N)cn3)c(F)c2)=NO1	4 µg/mL (≈ 12.2 µM)	1 µg/mL (≈ 3.06 µM)	8 µg/mL (≈ 24.4 µM)	2 µg/mL (≈ 6.11 µM)	0.5 µg/mL (≈ 1.53 µM)	2 µg/mL (≈ 6.11 µM)	16 µg/mL (≈ 48.9 µM)	> 16 µg/mL			
COc1ccc(-c2ccc(C3=NOC(CNC(C)=O)C3)cc2)ccc1=O (stereo unspecified)	4 µg/mL (≈ 11.4 µM)	2 µg/mL (≈ 5.68 µM)	> 16 µg/mL	4 µg/mL (≈ 11.4 µM)	0.5 µg/mL (≈ 1.42 µM)	4 µg/mL (≈ 11.4 µM)	> 16 µg/mL	> 16 µg/mL			15.4 mg/kg
CC(=O)NC[C@H]1CC(c2cc(F)c(N3CCNCC3)c(F)c2)=NO1	4 µg/mL (≈ 11.8 µM)	0.5 µg/mL (≈ 1.48 µM)	8 µg/mL (≈ 23.6 µM)	4 µg/mL (≈ 11.8 µM)	0.25 µg/mL (≈ 0.739 µM)	4 µg/mL (≈ 11.8 µM)	8 µg/mL (≈ 23.6 µM)	> 16 µg/mL			
CC(=O)NCC1CC(c2ccc(N3CCN(C(=O)CO)CC3)c(F)c2)=NO1 (racemic)	8 µg/mL (≈ 21.1 µM)	4 µg/mL (≈ 10.6 µM)	16 µg/mL (≈ 42.3 µM)	8 µg/mL (≈ 21.1 µM)	2 µg/mL (≈ 5.29 µM)	8 µg/mL (≈ 21.1 µM)	> 16 µg/mL	> 16 µg/mL			
C/C(S)=N/C[C@H]1CC(c2ccc(-n3cccc3)c(F)c2)=NO1	1 µg/mL (≈ 3.15 µM)	0.5 µg/mL (≈ 1.58 µM)	4 µg/mL (≈ 12.6 µM)	1 µg/mL (≈ 3.15 µM)	0.5 µg/mL (≈ 1.58 µM)	1 µg/mL (≈ 3.15 µM)	> 16 µg/mL	> 16 µg/mL			

SMILES	MIC [1]	MIC [2]	MIC [3]	MIC [4]	MIC [5]	MIC [6]	MIC [7]	MIC [8]	Tmax [9]	Remaining at 40 min [10]	ED50 [11]
CC(=O)NC[C@H]1CC(c2ccc(N3CCCC3)c(F)c2)=NO1	8 µg/mL (≈ 26.2 µM)	4 µg/mL (≈ 13.1 µM)	> 16 µg/mL	4 µg/mL (≈ 13.1 µM)	2 µg/mL (≈ 6.55 µM)	4 µg/mL (≈ 13.1 µM)	> 16 µg/mL	> 16 µg/mL			
CC(=O)NC[C@H]1CC(c2cc(F)c(N3CCOCC3)c(F)c2)=NO1	4 µg/mL (≈ 11.8 µM)	2 µg/mL (≈ 5.89 µM)	8 µg/mL (≈ 23.6 µM)	4 µg/mL (≈ 11.8 µM)	1 µg/mL (≈ 2.95 µM)	4 µg/mL (≈ 11.8 µM)	> 16 µg/mL	> 16 µg/mL			> 20 mg/kg
CC(=O)NC[C@H]1CC(c2ccc(C3=CCN(C(=O)CO)CC3)cc2)=NO1	4 µg/mL (≈ 11.2 µM)	1 µg/mL (≈ 2.8 µM)	8 µg/mL (≈ 22.4 µM)	2 µg/mL (≈ 5.6 µM)	0.5 µg/mL (≈ 1.4 µM)	2 µg/mL (≈ 5.6 µM)	> 16 µg/mL	> 16 µg/mL			6 mg/kg
CC(=O)NCC1CC(c2ccc(N3CCN(C(=O)CO)CC3)cc2)=NO1 (stereo unspecified)	16 µg/mL (≈ 44.4 µM)	4 µg/mL (≈ 11.1 µM)	> 16 µg/mL	8 µg/mL (≈ 22.2 µM)	4 µg/mL (≈ 11.1 µM)	16 µg/mL (≈ 44.4 µM)	> 16 µg/mL	> 16 µg/mL			
CC(=O)NC[C@H]1CC(c2ccc(-n3ccc(C#N)c3)c(F)c2)=NO1	1 µg/mL (≈ 3.06 µM)	0.25 µg/mL (≈ 0.766 µM)	4 µg/mL (≈ 12.3 µM)	0.5 µg/mL (≈ 1.53 µM)	< 0.125 µg/mL	1 µg/mL (≈ 3.06 µM)	16 µg/mL (≈ 49 µM)	> 16 µg/mL			
CC(=O)NCC1CC(c2cc(F)c(N3CCOCC3)c(Cl)c2)=NO1 (stereo unspecified)	16 µg/mL (≈ 45 µM)	8 µg/mL (≈ 22.5 µM)	> 16 µg/mL	8 µg/mL (≈ 22.5 µM)	4 µg/mL (≈ 11.2 µM)	8 µg/mL (≈ 22.5 µM)	> 16 µg/mL	> 16 µg/mL			
CC(=O)NC[C@H]1CC(c2ccc(-n3cncn3)c(F)c2)=NO1	> 16 µg/mL	8 µg/mL (≈ 26.4 µM)	> 16 µg/mL	16 µg/mL (≈ 52.8 µM)	4 µg/mL (≈ 13.2 µM)	> 16 µg/mL	> 16 µg/mL	> 16 µg/mL			
CC(=O)NC[C@H]1CC(c2ccc(-n3cccn3)c(F)c2)=NO1	16 µg/mL (≈ 52.9 µM)	4 µg/mL (≈ 13.2 µM)	> 16 µg/mL	16 µg/mL (≈ 52.9 µM)	4 µg/mL (≈ 13.2 µM)	16 µg/mL (≈ 52.9 µM)	> 16 µg/mL	> 16 µg/mL			
COC(=O)N1CC=C(c2ccc(-c3cc(CNC(C)=O)on3)cc2)CC1	> 16 µg/mL	> 16 µg/mL	> 16 µg/mL	> 16 µg/mL	> 16 µg/mL	> 16 µg/mL	> 16 µg/mL	> 16 µg/mL			
CC(=O)NC[C@H]1CC(c2ccc(-n3ccnc3)c(F)c2)=NO1	4 µg/mL (≈ 13.2 µM)	1 µg/mL (≈ 3.31 µM)	16 µg/mL (≈ 52.9 µM)	2 µg/mL (≈ 6.62 µM)	1 µg/mL (≈ 3.31 µM)	2 µg/mL (≈ 6.62 µM)	> 16 µg/mL	> 16 µg/mL			
CC(=O)NCC1CC(c2cc(F)c(N3CCOCC3)c(F)c2)=NO1 (racemic)	8 µg/mL (≈ 23.6 µM)	4 µg/mL (≈ 11.8 µM)	16 µg/mL (≈ 47.2 µM)	8 µg/mL (≈ 23.6 µM)	2 µg/mL (≈ 5.89 µM)	8 µg/mL (≈ 23.6 µM)	> 16 µg/mL	> 16 µg/mL			
CC(=O)NC[C@H]1CC(c2cc(F)c(N3CCN(C(=O)CO)CC3)c(F)c2)=NO1	2 µg/mL (≈ 5.05 µM)	0.5 µg/mL (≈ 1.26 µM)	8 µg/mL (≈ 20.2 µM)	1 µg/mL (≈ 2.52 µM)	0.5 µg/mL (≈ 1.26 µM)	2 µg/mL (≈ 5.05 µM)	16 µg/mL (≈ 40.4 µM)	> 16 µg/mL			5 mg/kg
C/C(S)=N/C[C@H]1CC(c2cc(F)c(-n3ccnc3)c(F)c2)=NO1	8 µg/mL (≈ 23.8 µM)	2 µg/mL (≈ 5.95 µM)	> 16 µg/mL	4 µg/mL (≈ 11.9 µM)	2 µg/mL (≈ 5.95 µM)	4 µg/mL (≈ 11.9 µM)	> 16 µg/mL	> 16 µg/mL			
CC(=O)NCC1CC(c2ccc(Br)cc2)=NO1 (stereo unspecified)	> 16 µg/mL	> 16 µg/mL	> 16 µg/mL	> 16 µg/mL	> 16 µg/mL	> 16 µg/mL	> 16 µg/mL	> 16 µg/mL			
CC(=O)NC[C@@H]1CC(c2ccc(N3CCN(C(=O)CO)CC3)c(F)c2)=NO1	> 16 µg/mL	> 16 µg/mL	> 16 µg/mL	> 16 µg/mL	> 16 µg/mL	> 16 µg/mL	> 16 µg/mL	> 16 µg/mL			
